# Assay results as given in ChEMBL document CHEMBL1133105, “Antimalarial, antitrypanosomal, and antileishmanial activities and cytotoxicity of bis(9-amino-6-chloro-2-methoxyacridines): influence of the linker” (J Med Chem, 2000).
# Experiments:
# Leishmania infantum [1] = assay: Percentage of activity against Leishmania infantum 6.25 uM; assay type: functional
# Outline: (§1)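 Starch-stimulated mouse peritoneal macrophages, 30 000/well, infected after 24 h with spleen-derived L. infantum amastigotes (10:1) together with 2-fold drug dilutions (12.5–1.56 µM). Incubated 7 days at 37 °C, 5% CO2. Wright-stained slides scored microscopically as % reduction of total parasite load or of infected macrophages. Uninfected treated cultures judged microscopically for macrophage toxicity.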
# Leishmania infantum [2] = assay: Percentage of activity against Leishmania infantum at 1.56 uM; assay type: functional; outline: as §1
# Leishmania infantum [3] = assay: Percentage of activity against Leishmania infantum at 12.5 uM Concentration; Toxic upon mouse primary peritoneal macrophages; assay type: functional, organism-based; outline: as §1
# Leishmania infantum [4] = assay: Percentage of activity against Leishmania infantum at 3.13 uM; assay type: functional; outline: as §1
# MRC5 [5] = assay: Cytotoxicity on MRC-5 cells at 12.5 uM; assay type: functional; conditions: Homo sapiens
# Outline: (§2)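 MRC-5 human diploid embryonic lung cells seeded at 5 000/well, washed after 24 h, then given 2-fold drug dilutions (25, 12.5, 6.25, 3.13 µM) in RPMI + 5% FCS, final DMSO below 0.5%. Incubated 7 days at 37 °C, 5% CO2. MTT colorimetric read-out, scored as % reduction of absorbance at 540 nm versus untreated controls.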
# MRC5 [6] = assay: Cytotoxicity on MRC-5 cells at 25 uM; assay type: functional; conditions: Homo sapiens; outline: as §2
# MRC5 [7] = assay: Cytotoxicity on MRC-5 cells at 3.13 uM; assay type: functional; conditions: Homo sapiens; outline: as §2
# MRC5 [8] = assay: Cytotoxicity on MRC-5 cells at 6.25 uM; assay type: functional; conditions: Homo sapiens; outline: as §2
# Plasmodium falciparum = assay: In vitro sensitivity for Plasmodium falciparum FcB1R; assay type: functional, organism-based
# Outline: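 Asynchronous P. falciparum cultures in human erythrocytes (0.5% parasitemia, 1% haematocrit) exposed to serially diluted drug for 24 h at 37 °C. [3H]hypoxanthine (0.5 µCi/well) then added for a further 24 h. Uptake compared with drug-free controls on the same plate. IC50 taken from the concentration–response curve, averaged over independent experiments. DMSO ≤0.1%.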
# Trypanosoma cruzi [9] = assay: Percentage of activity against Trypanosoma cruzi at 1.56 uM; assay type: functional
# Outline: (§3)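 Mouse peritoneal macrophages, 30 000/well, infected after 24 h with about 100 000 T. cruzi trypomastigotes per well plus 2-fold drug dilutions (12.5–1.56 µM). Incubated 4 days at 37 °C, 5% CO2. Methanol-fixed, Giemsa-stained and scored microscopically as % reduction of total parasite load (free trypomastigotes plus intracellular amastigotes) versus untreated controls.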
# Trypanosoma cruzi [10] = assay: Percentage of activity against Trypanosoma cruzi at 12.5 uM; Toxic upon mouse primary peritoneal macrophages; assay type: functional, organism-based; outline: as §3
# Trypanosoma cruzi [11] = assay: Percentage of activity against Trypanosoma cruzi at 3.13 uM; assay type: functional; outline: as §3
# Trypanosoma cruzi [12] = assay: Percentage of activity against Trypanosoma cruzi at 6.25 uM Concentration; assay type: functional; outline: as §3
# Trypanosoma brucei [13] = assay: Percentage of activity against Trypanosoma brucei at 6.25 uM; assay type: functional
# Outline: (§4)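 Bloodstream-form T. brucei in HMI-9 medium, 10 000 parasites/well, exposed to 12.5, 6.25, 3.13 and 1.56 µM drug for 4 days. Read-out is % inhibition of parasite multiplication. Macrophage toxicity judged on mouse primary peritoneal macrophages.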
# Trypanosoma brucei [14] = assay: Percentage of activity against Trypanosoma brucei at 12.5 uM; assay type: functional; outline: as §4
# Trypanosoma brucei [15] = assay: Percentage of activity against Trypanosoma brucei at 1.56 uM; assay type: functional; outline: as §4
# Trypanosoma brucei [16] = assay: Percentage of activity against Trypanosoma brucei at 3.13 uM; assay type: functional; outline: as §4
# Trypanosoma cruzi [17] = assay: Percentage of activity against Trypanosoma cruzi at 12.5 uM; assay type: functional; outline: as §3
Structure (SMILES),Antileishmanial activity (% reduction of parasite load) (Leishmania infantum [1]),Antileishmanial activity (% reduction of parasite load) (Leishmania infantum [2]),Cytotoxicity (Leishmania infantum [3]),Percent antileishmanial activity (reduction of parasite load) (Leishmania infantum [4]),cytotoxicity at 12.5 µM (MRC5 [5]),cytotoxicity at 25 µM (MRC5 [6]),cytotoxicity at 3.13 µM (MRC5 [7]),cytotoxicity at 6.25 µM (MRC5 [8]),IC50 (Plasmodium falciparum),Parasite load reduction (Trypanosoma cruzi [9]),Cytotoxicity (Trypanosoma cruzi [10]),Reduction of T. cruzi parasite load (Trypanosoma cruzi [11]),Reduction of T. cruzi parasite load (Trypanosoma cruzi [12]),Inhibition of parasite multiplication (Trypanosoma brucei [13]),Inhibition of parasite multiplication (Trypanosoma brucei [14]),Percent inhibition of parasite multiplication (Trypanosoma brucei [15]),Parasite growth inhibition (Trypanosoma brucei [16]),T. cruzi parasite load reduction (Trypanosoma cruzi [17])
COc1ccc2nc3cc(Cl)ccc3c(NCCCN(CCCNc3c4ccc(Cl)cc4nc4ccc(OC)cc34)C(=O)C(COCc3ccccc3)NC(=O)OC(C)(C)C)c2c1 (stereo not given),90%,40%,Toxic,70%,100%,100%,100%,100%,138 nM,0%,Toxic,40%,80%,100%,100%,100%,100%,–
COc1ccc2nc3cc(Cl)ccc3c(NCCCN(CCCNc3c4ccc(Cl)cc4nc4ccc(OC)cc34)C(=O)C(CNC(=O)OCC3c4ccccc4-c4ccccc43)NC(=O)OC(C)(C)C)c2c1 (stereo not given),95%,20%,Toxic,70%,60%,68%,55%,57%,71 nM,0%,Toxic,20%,90%,100%,–,100%,100%,–
COc1ccc2nc3cc(Cl)ccc3c(NCCCCCCCCCCNc3c4ccc(Cl)cc4nc4ccc(OC)cc34)c2c1,90%,20%,Toxic,70%,80%,90%,0%,0%,57 nM,0%,–,40%,70%,100%,100%,100%,100%,99%
COc1ccc2nc3cc(Cl)ccc3c(NCCCCCCCCNc3c4ccc(Cl)cc4nc4ccc(OC)cc34)c2c1,95%,70%,Toxic,90%,100%,100%,20%,100%,19 nM,70%,Toxic,90%,98%,100%,100%,100%,100%,–
COc1ccc2nc3cc(Cl)ccc3c(NCCCN(CCCNc3c4ccc(Cl)cc4nc4ccc(OC)cc34)C(=O)C(CC(=O)OC3CCCCC3)NC(=O)OC(C)(C)C)c2c1 (stereo not given),80%,20%,Toxic,60%,100%,100%,40%,100%,31 nM,0%,–,20%,70%,100%,100%,100%,100%,98%
COc1ccc2nc3cc(Cl)ccc3c(NCCCN(CCCNc3c4ccc(Cl)cc4nc4ccc(OC)cc34)C(=O)C(CCCCNC(=O)OCC3c4ccccc4-c4ccccc43)NC(=O)OC(C)(C)C)c2c1 (stereo not given),40%,0%,Toxic,0%,90%,100%,20%,80%,273 nM,0%,Toxic,20%,80%,100%,100%,100%,100%,–
COc1ccc2nc3cc(Cl)ccc3c(NCCCN(CCCNc3c4ccc(Cl)cc4nc4ccc(OC)cc34)C(=O)C(CNC(=O)OC(C)(C)C)NC(=O)OC(C)(C)C)c2c1 (stereo not given),99%,80%,Toxic,95%,50%,70%,43%,48%,55 nM,0%,Toxic,40%,80%,100%,–,100%,100%,–
COc1ccc2nc3cc(Cl)ccc3c(NCCCCCCCCCCCCNc3c4ccc(Cl)cc4nc4ccc(OC)cc34)c2c1,80%,0%,Toxic,40%,20%,100%,0%,0%,176 nM,0%,–,0%,40%,100%,100%,70%,100%,90%
COc1ccc2nc3cc(Cl)ccc3c(NCCCN(CCCNc3c4ccc(Cl)cc4nc4ccc(OC)cc34)C(=O)CCN3CCNCC3)c2c1,0%,0%,Toxic,0%,0%,15%,0%,0%,> 500 nM,0%,–,0%,0%,100%,–,95%,99%,90%
